In ChEMBL document CHEMBL1124278, “Heterocyclic quinones with potential antitumor activity. 2. Synthesis and antitumor activity of some benzimidazole-4,7-dione derivatives” (1988):

Assays:
P338 [1] = assay: Antitumor activity against P338 leukemia cells measured as toxic level at 3.12 mg/kg, ip optimal dose on day 1 in mice; format: functional, Mus musculus; conditions: route intraperitoneal
How it was run: (§1)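 Groups of five mice were inoculated ip with 10⁶ P388 (P338) lymphocytic leukemia cells on day 0. The drug was given as a single ip injection on day 1, following NCI protocols. Optimal dose, maximum % T/C and toxic level are in mg/kg. % T/C = (average survival time of treated mice / control mice) × 100.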

P338 [2] = assay: Antitumor activity against P338 leukemia cells measured as T/C at 3.12 mg/kg, ip optimal dose on day 1 in mice; format: functional; conditions: Mus musculus, 24 h, route intraperitoneal
How it was run: (§2)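 Groups of five CD2F1 mice were inoculated ip with 10⁶ P388 lymphocytic leukemia cells on day 0. Drug was given as a single ip injection on day 1, following NCI protocols. %T/C = (average survival time of treated mice / control mice) × 100, taken at the optimal dose; the toxic dose level was also recorded.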

P338 [3] = assay: Antitumor activity against P338 leukemia cells measured as toxic level at 6.25 mg/kg, ip optimal dose on days 1-5 in mice; format: functional, Mus musculus; conditions: route intraperitoneal
How it was run: (§3)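 Groups of five mice were inoculated ip with 10⁶ P388 (P338) lymphocytic leukemia cells on day 0. Drug was injected ip daily on days 1–5, following NCI protocols. Optimal dose, maximum % T/C and toxic level are in mg/kg. % T/C = (average survival time of treated mice / control mice) × 100.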

P338 [4] = assay: Antitumor activity against P338 leukemia cells measured as T/C(average survival time of treated mice/control mice*100)at 6.25 mg/kg, ip optimal dose on days 1-5 in mice; format: functional; conditions: Mus musculus, route intraperitoneal
How it was run: (§4)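 Five CD2F1 mice per group received 10⁶ P388 lymphocytic leukemia cells ip on day 0. Drug was given ip daily on days 1–5, following NCI protocols. %T/C is mean survival time of treated over control mice × 100, taken at the optimal dose; the toxic dose level was also recorded.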

P338 [5] = assay: Antitumor activity against P338 leukemia cells measured as toxic level at 3.12 mg/kg, ip optimal dose on days 1-5 in mice; format: functional, Mus musculus; conditions: route intraperitoneal; how it was run: as §3
P338 [6] = assay: Antitumor activity against P338 leukemia cells measured as T/C(average survival time of treated mice/control mice*100)at 3.12 mg/kg, ip optimal dose on days 1-5 in mice; format: functional; conditions: Mus musculus, route intraperitoneal; how it was run: as §4
P338 [7] = assay: Antitumor activity against P338 leukemia cells measured as toxic level at 6.25 mg/kg, ip optimal dose on day 1 in mice; format: functional, Mus musculus; conditions: route intraperitoneal; how it was run: as §1
P338 [8] = assay: Antitumor activity against P338 leukemia cells measured as T/C(average survival time of treated mice/control mice*100)at 6.25 mg/kg, ip optimal dose on day 1 in mice; format: functional; conditions: Mus musculus, 24 h, route intraperitoneal; how it was run: as §2
P338 [9] = assay: Antitumor activity against P338 leukemia cells measured as toxic level at 25 mg/kg, ip optimal dose on day 1 in mice; format: functional, Mus musculus; conditions: route intraperitoneal; how it was run: as §1
P338 [10] = assay: Antitumor activity against P338 leukemia cells measured as T/C(average survival time of treated mice/control mice*100)at 25 mg/kg, ip optimal dose on day 1 in mice; format: functional; conditions: Mus musculus, 24 h, route intraperitoneal; how it was run: as §2
P338 [11] = assay: Antitumor activity against P338 leukemia cells measured as T/C(average survival time of treated mice/control mice*100)at 0.4 mg/kg, ip optimal dose on day 1 in mice; format: functional; conditions: Mus musculus, 24 h, route intraperitoneal; how it was run: as §2
P338 [12] = assay: Antitumor activity against P338 leukemia cells measured as toxic level at 0.4 mg/kg, ip optimal dose on days 1-5 in mice; format: functional, Mus musculus; conditions: route intraperitoneal; how it was run: as §3
P338 [13] = assay: Antitumor activity against P338 leukemia cells measured as T/C(average survival time of treated mice/control mice*100)at 0.4 mg/kg, ip optimal dose on days 1-5 in mice; format: functional; conditions: Mus musculus, route intraperitoneal; how it was run: as §4
P338 [14] = assay: Antitumor activity against P338 leukemia cells measured as toxic level at 0.4 mg/kg, ip optimal dose on day 1 in mice; format: functional, Mus musculus; conditions: route intraperitoneal; how it was run: as §1
P338 [15] = assay: Antitumor activity against P338 leukemia cells measured as toxic level at 1.56 mg/kg, ip optimal dose on days 1-5 in mice; format: functional, Mus musculus; conditions: route intraperitoneal; how it was run: as §3
P338 [16] = assay: Antitumor activity against P338 leukemia cells measured as T/C(average survival time of treated mice/control mice*100)at 1.56 mg/kg, ip optimal dose on days 1-5 in mice; format: functional; conditions: Mus musculus, route intraperitoneal; how it was run: as §4
P338 [17] = assay: Antitumor activity against P338 leukemia cells measured as T/C(average survival time of treated mice/control mice*100)at 12.5 mg/kg, ip optimal dose on days 1-5 in mice; format: functional; conditions: Mus musculus, route intraperitoneal; how it was run: as §4
P338 [18] = assay: Antitumor activity against P338 leukemia cells measured as toxic level at 12.5 mg/kg, ip optimal dose on days 1-5 in mice; format: functional, Mus musculus; conditions: route intraperitoneal; how it was run: as §3
P338 [19] = assay: Antitumor activity against P338 leukemia cells measured as T/C(average survival time of treated mice/control mice*100)at 25 mg/kg, ip optimal dose on days 1-5 in mice; format: functional; conditions: Mus musculus, route intraperitoneal; how it was run: as §4
P338 [20] = assay: Antitumor activity against P338 leukemia cells measured as toxic level at 25 mg/kg, ip optimal dose on days 1-5 in mice; format: functional, Mus musculus; conditions: route intraperitoneal; how it was run: as §3

Compound O=C1C=CC(=O)c2[nH]c(CO)nc21 has a Toxic level (P338 [1]) of 12.5 mg/kg, a survival at 3.12 mg/kg (P338 [2]) of 105% and a Toxic level (P338 [3]) of 12.5 mg/kg. The survival at 6.25 mg/kg (P338 [4]) was 110%.

Work on Cc1nc2c([nH]1)C(=O)C=CC2=O yielded a Toxic level (P338 [5]) of 6.25 mg/kg and a survival at 3.12 mg/kg (P338 [6]) of 100%.

In the case of O=C1C=CC(=O)c2[nH]cnc21, the Toxic level (P338 [7]) is reported as 12.5 mg/kg, the survival at 6.25 mg/kg (P338 [8]) is reported as 105% and the Toxic level (P338 [3]) is reported as 25 mg/kg. For the same compound, the survival at 6.25 mg/kg (P338 [4]) was 110%.

Work on CC1=C(C)C(=O)c2c(ncn2C)C1=O yielded a Toxic level (P338 [9]) of 100 mg/kg and a survival at 25 mg/kg (P338 [10]) of 95%.

Cn1cnc2c1C(=O)C=CC2=O showed a survival at 0.4 mg/kg (P338 [11]) of 76%, a Toxic level (P338 [12]) of 6.25 mg/kg and a survival at 0.4 mg/kg (P338 [13]) of 95%. For the same compound, the Toxic level (P338 [14]) was 3.12 mg/kg.

Work on O=C(Nc1ccccc1)OCc1nc2c([nH]1)C(=O)C=CC2=O yielded a Toxic level (P338 [3]) of 25 mg/kg and a survival at 6.25 mg/kg (P338 [4]) of 146%.

For O=C1C(Br)=C(Br)C(=O)c2[nH]cnc21, the Toxic level (P338 [15]) was 12.5 mg/kg and the survival at 1.56 mg/kg (P338 [16]) was 130%.

O=C1C(CCl)=CC(=O)c2[nH]cnc21 showed a Toxic level (P338 [5]) of 12.5 mg/kg and a survival at 3.12 mg/kg (P338 [6]) of 95%.

CC1=C(C)C(=O)c2[nH]c(C)nc2C1=O gave a survival at 12.5 mg/kg (P338 [17]) of 110% and a Toxic level (P338 [18]) of 100 mg/kg.

In the case of O=C1C(Br)=C(N2CC2)C(=O)c2[nH]cnc21, the Toxic level (P338 [3]) is reported as 12.5 mg/kg and the survival at 6.25 mg/kg (P338 [4]) is reported as 156%.

For O=C1C=C(NCc2ccccc2)C(=O)c2[nH]cnc21, the Toxic level (P338 [9]) was 100 mg/kg, the Toxic level (P338 [5]) was 150 mg/kg and the survival at 25 mg/kg (P338 [10]) was 90%. For the same compound, the survival at 3.12 mg/kg (P338 [6]) was 105%.

Compound O=C1C(Cl)=CC(=O)c2[nH]cnc21 has a Toxic level (P338 [7]) of 12.5 mg/kg and a survival at 6.25 mg/kg (P338 [8]) of 117%.

Compound CCn1cnc2c1C(=O)C(C)=C(C)C2=O has a Toxic level (P338 [9]) of 100 mg/kg and a survival at 25 mg/kg (P338 [10]) of 100%.

CC1CN1C1=C(Br)C(=O)c2[nH]cnc2C1=O (stereo not given) gave a Toxic level (P338 [3]) of 12.5 mg/kg and a survival at 6.25 mg/kg (P338 [4]) of 136%.

For NC1=C(Br)C(=O)c2[nH]cnc2C1=O, the Toxic level (P338 [3]) was 25 mg/kg and the survival at 6.25 mg/kg (P338 [4]) was 154%.

CC1=C(C)C(=O)c2[nH]cnc2C1=O showed a survival at 25 mg/kg (P338 [19]) of 130% and a Toxic level (P338 [20]) of 200 mg/kg.
